# Results: ChEMBL document CHEMBL1212705, “Gene expression signatures and small-molecule compounds link a protein kinase to Plasmodium falciparum motility” (Nat Chem Biol, 2008)
# Calls of active or inactive are those of the source. The calls are words filed in the database; no cut-off is given here.
# Assays:
# Plasmodium falciparum [1] = experiment: Binding affinity to Plasmodium falciparum PF11_0191 at 2.5 mM by LC/MS/MS analysis
# Outline: (§1)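 P. falciparum parasite lysate was incubated with agarose-immobilized inhibitor and washed extensively. Retained proteins were eluted with urea, resolved by SDS-PAGE and identified by LC/MS/MS. In a competition arm, free inhibitor (2.5 mM) was added to the lysate before incubation with the beads under identical conditions.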
# Plasmodium falciparum [2] = experiment: Binding affinity to Plasmodium falciparum PF14_0517 at 2.5 mM by LC/MS/MS analysis; outline: as §1
# Plasmodium falciparum [3] = experiment: Binding affinity to Plasmodium falciparum PFI0180w at 2.5 mM by LC/MS/MS analysis; outline: as §1
# Plasmodium falciparum [4] = experiment: Binding affinity to Plasmodium falciparum PF13_0238 at 2.5 mM by LC/MS/MS analysis; outline: as §1
# Plasmodium falciparum [5] = experiment: Binding affinity to Plasmodium falciparum PFI1680w at 2.5 mM by LC/MS/MS analysis; outline: as §1
# Plasmodium falciparum [6] = experiment: Antiplasmodial activity against Plasmodium falciparum 3D7 after 72 hrs by SYBR green assay; format: functional, organism-based; conditions: 3D7, 72 h
# Plasmodium falciparum [7] = experiment: Upregulation of proteasome gene expression in Plasmodium falciparum at 460 nM after 48 hrs by microarray analysis; format: functional, organism-based
# Outline: (§2)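 P. falciparum 3D7 was grown in human O+ erythrocytes. Heterogeneous, unsynchronized parasites were incubated with 460 nM compound for 24 or 48 h, then compared with untreated parasites on a full-genome microarray. Transcript changes were called by a statistical test.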
# Plasmodium falciparum [8] = experiment: Upregulation of DNA replication gene expression in Plasmodium falciparum at 460 nM after 48 hrs by microarray analysis; format: functional, organism-based; outline: as §2
# Toxoplasma gondii [9] = experiment: Antimicrobial activity against Toxoplasma gondii […] infected in african green monkey BSC1 cells assessed as parasite invasion at 12.5 uM after 48 hrs by microscopy relative to control; format: functional, BSC-1
# Toxoplasma gondii [10] = experiment: Antimicrobial activity against Toxoplasma gondii […] infected in african green monkey BSC1 cells assessed as parasite invasion at 3.1 uM after 48 hrs by microscopy relative to control; format: functional, BSC-1
# Plasmodium falciparum [11] = experiment: Antiplasmodial activity against multidrug-resistant Plasmodium falciparum FCB after 72 hrs by SYBR green assay; format: functional, organism-based
# Outline: (§3)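 Parasites grown in human O+ erythrocytes in RPMI with human serum and albumax. For the assay, serially diluted compounds were added to screening medium (RPMI, 4.16 mg/ml albumax) at 2.5% hematocrit and 0.3% parasitemia, then incubated 72 h in 93% N2/4% CO2/3% O2. DMSO served as baseline and uninfected erythrocytes as background. SYBR Green fluorescence was read at 520 nm to give EC50.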
# Plasmodium falciparum [12] = experiment: Antiplasmodial activity against pyrimethamine-resistant Plasmodium falciparum HB3 after 72 hrs by SYBR green assay; format: functional, organism-based; conditions: HB3, 72 h; outline: as §3
# Plasmodium falciparum [13] = experiment: Antiplasmodial activity against chloroquine-resistant Plasmodium falciparum W2 after 72 hrs by SYBR green assay; format: functional, organism-based; conditions: W2, 72 h; outline: as §3
# [14] = Cytotoxicity against CHO cells after 72 hrs by Cell Titer Glo assay; format: cell-based, Cricetulus griseus; conditions: chinese hamster, read-out: ED50
# Outline: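 Cells were seeded at 250 per well in DMEM with 5% FBS in 1,536-well plates, and compound was added the next day. Culture ran 72 h, matching the parasite proliferation assay. Viability was read by Cell Titer Glo luminescence, and EC50 was derived.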
# [15] = Cytotoxicity against human HuH7 cells after 72 hrs by Cell Titer Glo assay; format: cell-based, Huh-7; conditions: read-out: ED50
# Outline: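 Cells seeded at 250 per well in DMEM with 5% fetal bovine serum. Compound added the next day, followed by 72 h culture to match the parasite proliferation assay. Viability read by Cell Titer Glo luminescence.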
# [16] = Inhibition of GST-fused Plasmodium falciparum recombinant CDPK5 expressed in Escherichia coli Rosetta 2 assessed as inhibition of [gamma-33P]ATP incorporation into substrate peptide by scintillation counting
# Plasmodium falciparum [17] = experiment: Binding affinity to Plasmodium falciparum PF10_0153 at 2.5 mM by LC/MS/MS analysis; outline: as §1
# Plasmodium falciparum [18] = experiment: Binding affinity to Plasmodium falciparum PFI0875w at 2.5 mM by LC/MS/MS analysis; outline: as §1
# Plasmodium falciparum [19] = experiment: Binding affinity to Plasmodium falciparum PFL1545c at 2.5 mM by LC/MS/MS analysis; outline: as §1
# Plasmodium falciparum [20] = experiment: Binding affinity to Plasmodium falciparum PF10_0363 at 2.5 mM by LC/MS/MS analysis; outline: as §1
# Plasmodium falciparum [21] = experiment: Binding affinity to Plasmodium falciparum PF14_0359 at 2.5 mM by LC/MS/MS analysis; outline: as §1
# Plasmodium falciparum [22] = experiment: Binding affinity to Plasmodium falciparum MAL7P1.228 at 2.5 mM by LC/MS/MS analysis; outline: as §1
# Plasmodium falciparum [23] = experiment: Binding affinity to Plasmodium falciparum PF14_0393 at 2.5 mM by LC/MS/MS analysis; outline: as §1
# Plasmodium falciparum [24] = experiment: Binding affinity to Plasmodium falciparum PF14_0102 at 2.5 mM by LC/MS/MS analysis; outline: as §1
# Plasmodium falciparum [25] = experiment: Binding affinity to Plasmodium falciparum PF10_0268 at 2.5 mM by LC/MS/MS analysis; outline: as §1
# Plasmodium falciparum [26] = experiment: Binding affinity to Plasmodium falciparum PF14_0186 at 2.5 mM by LC/MS/MS analysis; outline: as §1
# Plasmodium falciparum [27] = experiment: Binding affinity to Plasmodium falciparum PFF0160c at 2.5 mM by LC/MS/MS analysis; outline: as §1
# Plasmodium falciparum [28] = experiment: Binding affinity to Plasmodium falciparum PF14_0439 at 2.5 mM by LC/MS/MS analysis; outline: as §1
# Plasmodium falciparum [29] = experiment: Binding affinity to Plasmodium falciparum PF14_0096 at 2.5 mM by LC/MS/MS analysis; outline: as §1
# Plasmodium falciparum [30] = experiment: Binding affinity to Plasmodium falciparum PFE1155c at 2.5 mM by LC/MS/MS analysis; outline: as §1
# [31] = Half life in BALB/c mouse 20 mg/kg single oral dose by LC/MS/MS analysis; conditions: in vivo
# [32] = Plasma concentration in BALB/c mouse at 20 mg/kg single oral dose after 24 hrs by LC/MS/MS analysis
# Plasmodium falciparum [33] = experiment: Antimicrobial activity against Plasmodium falciparum 3D7 infected in human erythrocytes after 48 hrs by microscopy
# Plasmodium falciparum [34] = experiment: Antimicrobial activity against Plasmodium falciparum 3D7 schizonts infected in human erythrocytes assessed as effect on parasitemia at 225 to 450 nM after 32 hrs by microscopy
# Plasmodium falciparum [35] = experiment: Antimicrobial activity against Plasmodium falciparum 3D7 schizonts infected in human erythrocytes assessed as effect on parasitemia at 225 to 450 nM after 48 hrs by microscopy
# Toxoplasma gondii [36] = experiment: Antimicrobial activity against Toxoplasma gondii […] infected in african green monkey BSC1 cells assessed as parasite invasion at 100 uM after 90 mins by microscopy relative to control
# Plasmodium falciparum [37] = experiment: Antimicrobial activity against Plasmodium falciparum schizonts infected in human erythrocytes assessed as minimal effect on parasite cell cycle at 450 nM treated 36 hrs after release of ring stage by microscopy
compound,measurement,setting,value
N[C@H]1CC[C@H](Nc2nc(Nc3ccc(C(=O)N4CCCCC4)cc3)c3ncn(-c4cccc(F)c4)c3n2)CC1 [PURFALCAMINE],Activity,Plasmodium falciparum [1],inactive
same,Activity,Plasmodium falciparum [2],inactive
same,Activity,Plasmodium falciparum [3],inactive
same,Activity,Plasmodium falciparum [4],inactive
same,Activity,Plasmodium falciparum [5],inactive
same,EC50,Plasmodium falciparum [6],230 nM
same,Activity,Plasmodium falciparum [7],Active
same,Activity,Plasmodium falciparum [8],Active
same,Activity,Toxoplasma gondii [9],20%
same,Activity,Toxoplasma gondii [10],60%
same,EC50,Plasmodium falciparum [11],169 nM
same,EC50,Plasmodium falciparum [12],178 nM
same,EC50,Plasmodium falciparum [13],179 nM
same,CC50 at 72 h,[14],12300 nM
same,CC50 at 72 h,[15],5480 nM
same,IC50,[16],> 3500 nM
same,Activity,Plasmodium falciparum [17],inactive
same,Activity,Plasmodium falciparum [18],inactive
same,Activity,Plasmodium falciparum [19],inactive
same,Activity,Plasmodium falciparum [20],inactive
same,Activity,Plasmodium falciparum [21],inactive
same,Activity,Plasmodium falciparum [22],inactive
same,Activity,Plasmodium falciparum [23],inactive
same,Activity,Plasmodium falciparum [24],inactive
same,Activity,Plasmodium falciparum [25],inactive
same,Activity,Plasmodium falciparum [26],inactive
same,Activity,Plasmodium falciparum [27],inactive
same,Activity,Plasmodium falciparum [28],inactive
same,Activity,Plasmodium falciparum [29],inactive
same,Activity,Plasmodium falciparum [30],inactive
same,half-life,[31],3.1 h
same,concentration at 24 h,[32],23 nM
same,EC90,Plasmodium falciparum [33]; Plasmodium falciparum 3D7,414 nM
same,EC50,"Plasmodium falciparum [33]; Plasmodium falciparum 3D7, 48 h",230 nM
same,inhibition,Plasmodium falciparum [34],inactive
same,Activity,Plasmodium falciparum [35],Active
same,Activity,Toxoplasma gondii [36],<=20%
same,Activity,Plasmodium falciparum [37],Active
